# HIF act: HIF pathway transcriptional activators, primary screen, cell-based, U2OS HRE-luciferase, luminescence. U2OS HRE-luciferase reporter; normalized: DMSO 0%, desferrioxamine 100%. AID 1910, 2009. hit rate 0.32% among 300,000. activation, % at 7.5 µM (by protocol);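 active means mean activation of at least 10% of the iron chelator positive control signal, with at least half of replicates also reaching 10%; inconclusive means mean and replicate majority disagree about reaching 10%; inactive means mean and most replicates under 10%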
# Mot1-301 SUMO: yeast Mot1-301 growth rescue at high temperature, primary screen, SUMOylation pathway inhibitor project, S. cerevisiae, ATP luminescence, 38.5C; hit rate 1% among 320,000; S. cerevisiae Mot1-301 growth rescue; percent above DMSO median, 100 means doubled; growth rescue, % at 18.8 µM;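 active means every valid replicate shows activation above 250% relative to neutral control wells; inactive means the rest, any valid replicate at or below 250%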;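 further: OY570 slx delta 5 strain wells were the positive control but not used for scaling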
# T cell modulator: modulators of CD8 T cell-vesicle binding, primary screen, mouse 2C CD8+ T cells, flow cytometry. 2C CD8+ T cell-vesicle binding; stronger effect = lower value. response (vesicle binding), % at 7 µM. hit rate 0.068% among 330,000. AID 2052, 2009;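 active means response, share of CD8 T cells binding vesicles, and their 90th percentile fluorescence all below set limits, cut at about 80% in these data, passing the limit was not always enough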;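 further: values below 100% mean blocked vesicle binding to the CD8+ T cells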
#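 Test system: purified 2C TCR transgenic mouse naive CD8+ T cells. Probe or stimulus: QL9-peptide-loaded Drosophila micro-vesicles bearing Ld, ICAM-1 and B7-1. Incubation: binding step 1.5 h, 37 °C, antibody labelling 20 min, ice. Measured by: flow cytometry of vesicle-bound cells.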
# GASC-1 inh: inhibitors of GASC-1 histone demethylase, primary screen, biochemical, fluorescence, DELFIA europium; Lysine-specific demethylase 4C (Homo sapiens), Q9H3R0; GST-JMJD2C(1-420) H3K9me3 demethylation; inhibition, % at 2.35 µM; hit rate 0.069% among 330,000; AID 2099, 2009;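 active means more than half of a compound's replicate wells show inhibition beyond 50%, single wells judged on their own value; inconclusive means some, but no more than half, of replicates pass 50% inhibition; inactive means no replicate passes 50% inhibition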;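 further: signal counts dimethyl H3K9 product captured on neutravidin plate; 0% = median of DMSO wells and 100% = 0.3 times that DMSO median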
# Target sequence (Q9H3R0 1-420 limits assumed): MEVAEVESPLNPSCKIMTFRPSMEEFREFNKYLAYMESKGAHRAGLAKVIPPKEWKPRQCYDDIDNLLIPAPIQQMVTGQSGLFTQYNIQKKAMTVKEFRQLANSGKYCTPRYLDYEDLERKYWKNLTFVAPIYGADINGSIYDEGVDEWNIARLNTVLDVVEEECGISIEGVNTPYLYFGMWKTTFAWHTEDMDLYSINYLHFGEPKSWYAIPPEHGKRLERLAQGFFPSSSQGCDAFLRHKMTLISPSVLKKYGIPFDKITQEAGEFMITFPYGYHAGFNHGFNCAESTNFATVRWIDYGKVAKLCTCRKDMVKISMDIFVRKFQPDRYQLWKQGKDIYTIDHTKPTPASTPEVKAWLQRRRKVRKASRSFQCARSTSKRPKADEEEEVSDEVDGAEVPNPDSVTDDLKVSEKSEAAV
# Numbers without * were called inactive; i = inactive; ? = inconclusive; / = not tested or not shown. Sampled rows, rich in hits. Any-hit rate of the full collection: about 1.4%.
SMILES,HIF act,Mot1-301 SUMO,T cell modulator,GASC-1 inh
OCCCNc1nc(-c2ccccc2)c2cc(Br)ccc2n1,-20.4,826.5*,128.0,-14.0
COc1ccc(C(=O)N[C@H](C(=O)Nc2ccc(S(=O)(=O)N3CCOCC3)cc2)C(C)C)cc1,0.1,338.9*,79.4,10.0
CCOC(=O)Nc1cc(C)c(Cl)cc1OC,-0.2,14.9,342.3,51.0*
COc1ccc(/C(O)=C2/C(=O)C(=O)N(c3ncccn3)C2c2ccc(C(C)(C)C)cc2)cc1 (centres undefined),1.7,-15.7,223.2,-23.5
CCC(=O)NC(C)c1cc(Cl)c2cccnc2c1O (centres undefined),/,-23.7,783.1,-3.7
O=C1C=C(NCc2ccc3c(c2)OCO3)CC(c2ccccc2)C1 (centres undefined),0.4,68.0,435.8,60.5*
CCC(=O)c1ccc(N2CCN(C(=O)c3ccc(Br)cc3)CC2)c(F)c1,86.0*,12.8,302.1,-1.6
O=C1c2ccccc2C(=O)N1OS(=O)(=O)c1ccccc1,/,128.4,332.9,16.4
CCN(CC(=O)NCc1cccs1)C(=O)c1ccc(-c2ccccc2F)o1,/,/,236.8,/
NS(=O)(=O)c1ccc(NC(=S)NC2CC2)cc1,0.7,691.4*,522.4,1.7
Cc1[nH]c2ccc(F)cc2c1CCN(Cc1cccnc1)C(=S)Nc1ccccc1,0.5,-4.9,521.2,-0.3
COc1cc(CC(=O)NCC(C)(C)N2CCOCC2)cc(OC)c1OC,-0.7,2.3,246.4,9.3
CC(NC(=O)c1ccccc1F)c1nnc(SCc2nc3ccccc3c(=O)[nH]2)n1C (centres undefined),0.2,292.3*,199.0,-0.8
COc1ccc(Nc2c3ccccc3nc3ccccc23)cc1,3.4,-8.4,307.1,2.5
Cc1ccc(N(C)S(=O)(=O)c2ccc(-c3cc(C)no3)s2)cc1,9.7*,-13.0,612.3,2.6
Cc1cc(Cl)c(OCCCCN2CCOCC2)c(Br)c1,-0.2,147.3,201.8,-121.4
Nn1c(SCc2ccc([N+](=O)[O-])cc2)nc2ccccc2c1=O,-20.9,26.1,216.3,-14.3
Cc1cc(C(=O)Nc2ccccc2N2CCOCC2)ccc1[N+](=O)[O-],-0.1,-0.3,303.1,-3.2
CCOC(=O)C1=C(C)NC(=O)NC1c1c(C)nn(-c2ccccc2)c1Cl (centres undefined),0.0,-21.7,144.0,60.5*
C[C@H](CO)N1C[C@H](C)[C@@H](CN(C)S(=O)(=O)c2ccccc2)Oc2c(NC(=O)CCC(F)(F)F)cccc2C1=O,/,0.2,385.6,52.8*
COc1ccc(NC(=O)CSc2nnc(Cn3cnc([N+](=O)[O-])n3)n2C)cc1,0.4,343.9*,187.6,17.9
C[C@@H](OC(=O)N1CCCCC1)[C@H]1O[C@]2(C)CCCC[C@H]1O2,/,4.8,241.4,6.0
Cc1cccc(OCC(=O)NNC(=O)c2ccc3nc[nH]c3c2)c1,/,14.2,352.6,-0.2
COc1ccccc1C(=O)N1CCN(C(=O)c2oc3ccc(C)cc3c2C)CC1,-0.5,18.4,208.2,-2.6
CCN1CCN(C(=S)NC(=O)/C=C/c2cccs2)CC1,0.8,676.2*,282.8,4.9
SMILES,HIF act,Mot1-301 SUMO,T cell modulator,GASC-1 inh
CCCNC(=O)C1(CC2CC(c3ccccc3)=NO2)CCN(C(=O)C2(C)CC2)CC1 (centres undefined),-0.1,354.5*,404.7,4.9
CCC(CC)C(=O)N1c2ccc(F)cc2CCC1C (centres undefined),0.9,-8.2,214.2,-4.7
O=C(NCCn1cccn1)C1CCC(=O)N(CCc2cccc(F)c2)C1 (centres undefined),0.4,163.2,335.1,-0.2
C/C(=N\NC(=O)c1c(C)nc2ccccn12)c1ccc(O)cc1O,13.5*,-12.0,355.9,-1.0
COc1cccc(CNC(=O)CCCn2c(=S)[nH]c3cc4c(cc3c2=O)OCO4)c1,28.8*,5.6,372.6,-1.9
O=C(c1ccc(-c2cccc(C(F)(F)F)c2)o1)N1CCCCCCC1,0.5,532.9*,292.6,2.6
O=C(CSc1nnc(-c2c[nH]c3ccccc23)o1)NCC1CCCO1 (centres undefined),/,285.5*,255.9,4.8
C=CCn1c(O)c(N=O)c2ccccc21,-0.1,451.6,338.5,-2.4
O=C(Nc1ccccc1O)c1ccc(NC(=O)C2CC2)cc1,57.8*,-17.1,387.1,-1.2
COC(=O)c1cccc(N2CCCC2=O)c1,-0.1,-26.6,394.4,-10.6
CN1CCN(c2ccc(S(=O)(=O)N3CCOCC3)cc2)CC1,0.0,-24.5,365.5,-6.2
O=C(NCC1CCCO1)c1cc(-c2ccc(F)cc2)no1 (centres undefined),13.7*,4.0,309.7,7.0
COc1ccc(NS(=O)(=O)c2ccc(F)c(F)c2F)cc1S(=O)(=O)N1CCOCC1,/,-7.0,436.0,2.9
O=C(COC(=O)CCc1c[nH]c2ccccc12)NCc1ccc2c(c1)OCO2,-2.0,-10.3,351.5,-8.5
C[C@H]1[C@H](C)CC[C@]2(C(=O)O)CC[C@]3(C)C(=CC[C@@H]4[C@@]5(C)CC[C@H](O)C(C)(C)[C@@H]5CC[C@]43C)[C@H]12,0.2,17.5,141.2,-1.7
CCN1CCc2c(OCC(=O)Nc3cccc(C)c3C)cccc2C1=O,0.0,14.6,66.6*,-10.4
CC(=O)NC(c1ccc(Cl)cc1Cl)c1ccc2cccnc2c1O (centres undefined),246.1*,i,292.4,-7.0
O=S(=O)(NC1CCCC1)c1cc(F)ccc1F,-0.3,-4.2,224.0,6.2
COc1ccccc1N=Nc1nc(-c2ccccc2)c(-c2ccccc2)[nH]1,1.0,21.9,445.4,3.3
Cc1ccc(S(=O)(=O)N(Cc2ccc([N+](=O)[O-])cc2)C(=O)N2CCN(C)CC2)cc1,3.9,/,/,-1.5
O=C(c1cc(-c2ccc(F)cc2)on1)N1CCCCCC1,-0.2,-7.9,420.5,8.4
S=c1[nH]nc(COc2ccccc2)n1/N=C/c1ccccc1Br,-0.2,56.0,585.2,5.2
O=C(CCCn1c(=O)[nH]c2ccsc2c1=O)Nc1ccc(F)cc1,0.2,-4.9,318.6,-5.7
Cc1c(NC(=O)c2cccs2)cccc1-c1nc2ccccc2s1,1.7,386.6*,571.9,7.6
Cn1cc(CC(=O)N2CCN(c3ccc(Cl)cc3)CC2)c2ccccc21,42.2*,5.7,257.5,1.6
CCOc1ccc(-c2cc(C(=O)NCC3CCCO3)c3ccccc3n2)cc1 (centres undefined),0.6,351.5*,156.6,36.1
CC(=O)Nc1ccc(S(=O)(=O)Nc2ccc(S(=O)(=O)Nc3nc(C)cc(C)n3)cc2)cc1,0.2,-3.6,191.5,2.2

# Screening data (PubChem)
